ChEMBL document CHEMBL1148788 (J Med Chem, 2007)
Values joined by “and” are separate entries in the source; they are usually repeats but may differ in a detail not shown here. Equal entries are not always repeated. Active and inactive are the calls of the source. The rule behind the calls is not given here.

Tests used:
[1] = Displacement of [3H]methyllycaconitine from chimeric alpha-7nAChR D197A mutant/5HT3A receptor in tsA201 cells; assay type: cell-based, Homo sapiens
How it was run: (§1)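 tsA-201 cells transiently transfected with 4 µg WT or mutant α7/5-HT3A chimera and assayed 2 days later. Membranes washed twice at 50000g in 50 mM Tris-HCl pH 7.2. Incubated with 0.5 nM [3H]MLA and compound for 2.5 h at room temperature with shaking; nonspecific binding with 5 mM (S)-nicotine. PEI-soaked GF/C filtration, scintillation counting. Ki derived; duplicate, 3–7 experiments.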

tsA201 [2] = assay: Displacement of [3H]methyllycaconitine from chimeric alpha-7nAChR W55A/Y195A mutant /5HT3A receptor in tsA201 cells; assay type: cell-based; conditions: Homo sapiens; how it was run: as §1
[3] = Displacement of [3H]methyllycaconitine from chimeric alpha-7nAChR K145R mutant /5HT3A receptor in tsA201 cells; assay type: cell-based, Homo sapiens; how it was run: as §1
[4] = Antagonist activity at human alpha7nAChR Y93A mutant co-expressed with human Ric3 in tsA201 cells by FMP assay; assay type: functional, cell-based
[5] = Antagonist activity at human alpha7 nAChR W149Y mutant co-expressed with human Ric3 in tsA201 cells by FMP assay; assay type: functional, cell-based
[6] = Antagonist activity at human alpha-7 nAChR Y188A mutant coexpressed with human Ric3 in tsA201 cells by FMP assay; assay type: functional, cell-based
[7] = Antagonist activity at human alpha-7 nAChR Y195A mutant coexpressed with human Ric3 in tsA201 cells by FMP assay; assay type: functional, cell-based
[8] = biological target: Neuronal acetylcholine receptor; alpha4/beta2 (Rattus norvegicus, UniProt P09483+P12390); assay: Displacement of [3H]epibatidine from rat recombinant alpha-4-beta-2 nAChR in HEK293 cell line; assay type: cell-based
Chain of Neuronal acetylcholine receptor; alpha4/beta2 (P09483 whole entry): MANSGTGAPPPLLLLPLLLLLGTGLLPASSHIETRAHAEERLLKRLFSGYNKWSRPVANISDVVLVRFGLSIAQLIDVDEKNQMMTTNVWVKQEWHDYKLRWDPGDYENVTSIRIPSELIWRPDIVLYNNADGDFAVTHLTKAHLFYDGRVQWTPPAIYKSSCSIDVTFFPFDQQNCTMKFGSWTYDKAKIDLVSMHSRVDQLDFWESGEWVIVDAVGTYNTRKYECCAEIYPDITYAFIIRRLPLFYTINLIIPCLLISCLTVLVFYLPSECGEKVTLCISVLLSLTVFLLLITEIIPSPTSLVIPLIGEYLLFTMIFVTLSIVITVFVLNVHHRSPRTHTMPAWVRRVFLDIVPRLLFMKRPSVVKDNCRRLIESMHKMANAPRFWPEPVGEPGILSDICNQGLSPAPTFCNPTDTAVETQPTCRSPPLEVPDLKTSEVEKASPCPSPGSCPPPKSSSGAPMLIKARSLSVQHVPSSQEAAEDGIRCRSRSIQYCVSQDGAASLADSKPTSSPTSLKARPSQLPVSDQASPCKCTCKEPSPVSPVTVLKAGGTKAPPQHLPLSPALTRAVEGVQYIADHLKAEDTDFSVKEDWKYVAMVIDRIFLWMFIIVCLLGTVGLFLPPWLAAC
Chain of Neuronal acetylcholine receptor; alpha4/beta2 (P12390 whole entry): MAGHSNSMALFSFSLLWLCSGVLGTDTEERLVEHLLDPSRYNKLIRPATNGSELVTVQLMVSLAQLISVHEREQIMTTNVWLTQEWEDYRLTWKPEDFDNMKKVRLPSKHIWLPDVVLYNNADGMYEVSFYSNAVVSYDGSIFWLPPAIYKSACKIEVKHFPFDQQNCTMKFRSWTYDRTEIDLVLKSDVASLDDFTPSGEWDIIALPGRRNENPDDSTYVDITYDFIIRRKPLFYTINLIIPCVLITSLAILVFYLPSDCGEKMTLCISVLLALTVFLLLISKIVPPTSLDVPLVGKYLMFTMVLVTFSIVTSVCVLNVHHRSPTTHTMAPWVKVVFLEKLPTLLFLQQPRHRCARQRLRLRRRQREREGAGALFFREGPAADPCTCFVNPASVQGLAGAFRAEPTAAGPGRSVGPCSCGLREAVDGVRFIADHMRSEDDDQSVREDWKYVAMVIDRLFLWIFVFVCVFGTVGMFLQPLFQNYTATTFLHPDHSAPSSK

[9] = biological target: T1, Neuronal acetylcholine receptor; alpha3/beta4 (Rattus norvegicus, UniProt P04757+P12392); assay: Displacement of [3H]epibatidine from recombinant rat alpha-3-beta-4 nAChr in HEK293 cell line; assay type: cell-based
T1 sequence (P04757 whole entry): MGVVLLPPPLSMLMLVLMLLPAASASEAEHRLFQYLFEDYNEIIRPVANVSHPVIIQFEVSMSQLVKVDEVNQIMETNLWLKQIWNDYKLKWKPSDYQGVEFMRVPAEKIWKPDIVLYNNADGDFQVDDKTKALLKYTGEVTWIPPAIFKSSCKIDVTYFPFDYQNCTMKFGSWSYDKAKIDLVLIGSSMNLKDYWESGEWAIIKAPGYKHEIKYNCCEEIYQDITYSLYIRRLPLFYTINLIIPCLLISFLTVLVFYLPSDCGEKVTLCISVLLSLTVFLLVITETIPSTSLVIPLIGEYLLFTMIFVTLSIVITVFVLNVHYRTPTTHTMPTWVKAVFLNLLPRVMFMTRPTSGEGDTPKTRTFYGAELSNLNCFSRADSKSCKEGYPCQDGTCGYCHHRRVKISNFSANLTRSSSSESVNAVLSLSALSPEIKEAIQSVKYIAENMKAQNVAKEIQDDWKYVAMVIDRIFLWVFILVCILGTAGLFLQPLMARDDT
T1 sequence (P12392 whole entry): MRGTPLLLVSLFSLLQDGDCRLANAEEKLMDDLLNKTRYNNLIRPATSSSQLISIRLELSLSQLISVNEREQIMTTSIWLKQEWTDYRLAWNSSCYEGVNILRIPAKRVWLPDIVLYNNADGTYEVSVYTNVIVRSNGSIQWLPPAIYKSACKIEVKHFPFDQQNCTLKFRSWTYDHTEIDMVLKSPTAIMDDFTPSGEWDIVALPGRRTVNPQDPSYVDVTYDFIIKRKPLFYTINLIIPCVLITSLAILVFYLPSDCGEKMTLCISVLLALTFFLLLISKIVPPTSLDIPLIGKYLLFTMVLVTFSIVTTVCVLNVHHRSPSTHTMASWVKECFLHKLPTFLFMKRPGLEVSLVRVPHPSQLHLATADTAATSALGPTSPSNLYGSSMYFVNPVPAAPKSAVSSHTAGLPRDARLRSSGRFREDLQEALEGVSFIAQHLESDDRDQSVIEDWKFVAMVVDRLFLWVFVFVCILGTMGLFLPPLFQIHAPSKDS

[10] = biological target: Neuronal acetylcholine receptor; alpha4/beta4 (Rattus norvegicus, UniProt P09483+P12392); assay: Displacement of [3H]epibatidine from recombinant rat alpha-4-beta-4 nAChr in HEK293 cell line; assay type: cell-based
Chain of Neuronal acetylcholine receptor; alpha4/beta4 (P09483 whole entry): as the sequence (P09483 whole entry) above
Chain of Neuronal acetylcholine receptor; alpha4/beta4 (P12392 whole entry): as the sequence (P12392 whole entry) above

[11] = biological target: T2, Neuronal acetylcholine receptor subunit alpha-7 (Homo sapiens, UniProt P36544); assay: Displacement of [3H]methyllycaconitine from human alpha-7 in tsA201 cells coexpressed with 5HT3A receptor; assay type: cell-based
Target sequence in this assay (P36544 whole entry): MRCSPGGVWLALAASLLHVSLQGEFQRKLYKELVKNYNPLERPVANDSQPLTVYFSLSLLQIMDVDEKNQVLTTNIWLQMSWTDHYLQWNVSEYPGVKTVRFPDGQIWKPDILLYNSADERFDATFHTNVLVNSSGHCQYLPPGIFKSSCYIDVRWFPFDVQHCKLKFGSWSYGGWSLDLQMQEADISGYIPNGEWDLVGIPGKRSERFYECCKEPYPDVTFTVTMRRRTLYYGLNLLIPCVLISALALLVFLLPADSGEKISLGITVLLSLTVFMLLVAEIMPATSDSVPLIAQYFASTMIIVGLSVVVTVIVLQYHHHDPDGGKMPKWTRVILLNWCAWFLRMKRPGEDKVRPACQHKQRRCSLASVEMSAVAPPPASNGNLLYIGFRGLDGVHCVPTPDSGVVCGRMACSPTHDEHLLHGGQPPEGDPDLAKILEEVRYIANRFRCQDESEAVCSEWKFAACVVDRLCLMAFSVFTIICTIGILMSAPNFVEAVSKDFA

[12] = biological target: T2, Neuronal acetylcholine receptor subunit alpha-7; assay: Displacement of [3H]methyllycaconitine from alpha7 nAChR in tsA201 cells co-expressed with Ric3; assay type: cell-based
Target sequence in this assay (P36544 whole entry): as above

[13] = biological target: T3, 5-hydroxytryptamine receptor 3A (Homo sapiens, UniProt P46098); assay: Displacement of [3H]GR65630 from human 5HT3A receptor in HEK293 cells; assay type: cell-based
T3 sequence (P46098 whole entry): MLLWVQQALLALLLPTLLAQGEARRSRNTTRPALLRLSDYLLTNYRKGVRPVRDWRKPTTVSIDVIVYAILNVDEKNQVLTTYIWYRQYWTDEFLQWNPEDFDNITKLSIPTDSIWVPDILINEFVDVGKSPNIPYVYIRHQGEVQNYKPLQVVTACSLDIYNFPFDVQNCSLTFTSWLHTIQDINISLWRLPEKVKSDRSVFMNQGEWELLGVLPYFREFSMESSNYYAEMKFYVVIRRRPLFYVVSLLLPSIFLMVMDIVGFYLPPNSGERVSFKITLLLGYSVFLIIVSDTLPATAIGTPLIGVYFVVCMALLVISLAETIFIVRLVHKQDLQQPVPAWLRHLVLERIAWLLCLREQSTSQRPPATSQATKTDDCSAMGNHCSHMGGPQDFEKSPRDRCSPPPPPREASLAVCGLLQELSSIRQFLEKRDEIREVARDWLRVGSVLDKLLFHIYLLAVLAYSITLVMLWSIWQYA

[14] = biological target: T2, Neuronal acetylcholine receptor subunit alpha-7; assay: Antagonist activity at human alpha-7 nAChR in tsA201 cells coexpressed with Ric3 by FMP assay; assay type: functional, cell-based
Target sequence in this assay (P36544 whole entry): as the sequence (P36544 whole entry) above

[15] = biological target: T1, Neuronal acetylcholine receptor; alpha3/beta4; assay: Antagonist activity at rat alpha3beta4 nAChR expressed in HEK293 cells by FMP assay; assay type: functional, cell-based, Homo sapiens; conditions: read-out: IC50
[16] = biological target: T3, 5-hydroxytryptamine receptor 3A; assay: Antagonist activity at human 5HT3A receptor expressed in HEK293 cells by FMP assay; assay type: functional, cell-based; conditions: read-out: IC50
cells = assay type: functional, cell-based; conditions: Homo sapiens, HEK293
[17] = biological target: T4, Glycine receptor subunit alpha-1 (Homo sapiens, UniProt P23415); assay: Antagonist activity at human glycine alpha-1 receptor in HEK293 cells by FMP assay; assay type: functional, cell-based
T4 sequence (P23415 whole entry): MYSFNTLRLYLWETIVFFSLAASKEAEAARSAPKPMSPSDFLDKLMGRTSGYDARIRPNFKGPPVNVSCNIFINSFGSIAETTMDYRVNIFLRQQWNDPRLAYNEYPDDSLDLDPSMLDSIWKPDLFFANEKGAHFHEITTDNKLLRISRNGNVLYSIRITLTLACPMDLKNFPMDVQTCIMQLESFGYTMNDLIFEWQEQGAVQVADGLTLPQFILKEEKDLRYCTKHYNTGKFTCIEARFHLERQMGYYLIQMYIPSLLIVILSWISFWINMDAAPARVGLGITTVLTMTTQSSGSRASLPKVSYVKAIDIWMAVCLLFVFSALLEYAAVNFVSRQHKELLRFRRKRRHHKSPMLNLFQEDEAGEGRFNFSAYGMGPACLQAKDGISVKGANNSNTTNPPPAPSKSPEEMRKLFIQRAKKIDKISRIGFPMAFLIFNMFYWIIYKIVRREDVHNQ

[18] = biological target: T2, Neuronal acetylcholine receptor subunit alpha-7; assay: Displacement of [3H]methyllycaconitine from chimeric alpha7nAChR/5HT3A in tsA201 cells; assay type: cell-based
Target sequence in this assay (P36544 23-502 limits assumed): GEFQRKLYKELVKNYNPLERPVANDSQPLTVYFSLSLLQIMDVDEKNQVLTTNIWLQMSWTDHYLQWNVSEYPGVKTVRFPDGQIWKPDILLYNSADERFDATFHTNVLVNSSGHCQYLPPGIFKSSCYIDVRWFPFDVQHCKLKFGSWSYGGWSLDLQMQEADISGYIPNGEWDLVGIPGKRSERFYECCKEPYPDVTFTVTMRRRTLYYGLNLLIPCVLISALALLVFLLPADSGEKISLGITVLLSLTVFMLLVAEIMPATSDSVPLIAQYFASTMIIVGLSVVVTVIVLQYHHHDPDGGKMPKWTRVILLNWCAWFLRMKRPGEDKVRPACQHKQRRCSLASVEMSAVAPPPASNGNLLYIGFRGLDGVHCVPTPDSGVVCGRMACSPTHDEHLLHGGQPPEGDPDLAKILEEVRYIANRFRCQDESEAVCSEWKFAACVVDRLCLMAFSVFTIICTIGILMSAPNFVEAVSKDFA

[19] = Displacement of [3H]methyllycaconitine from chimeric alpha-7nAChR W55A mutant /5HT3A receptor in tsA201 cells; assay type: cell-based, Homo sapiens; how it was run: as §1
[20] = Displacement of [3H]methyllycaconitine from chimeric alpha7nAChR W55Y mutant/5HT3A receptor in tsA201 cells; assay type: cell-based, Homo sapiens; how it was run: as §1
[21] = Displacement of [3H]methyllycaconitine from chimeric alpha7nAChR R79A mutant/5HT3A receptor R79A mutant in tsA201 cells; assay type: cell-based, Homo sapiens; how it was run: as §1
tsA201 [22] = assay: Displacement of [3H]methyllycaconitine from chimeric alpha-7nAChR Y93A mutant/5HT3A receptor in tsA201 cells; assay type: cell-based; conditions: Homo sapiens; how it was run: as §1
[23] = Displacement of [3H]methyllycaconitine from chimeric alpha-7nAChR N107A mutant/5HT3A receptor in tsA201 cells; assay type: cell-based, Homo sapiens; how it was run: as §1
[24] = Displacement of [3H]methyllycaconitine from chimeric alpha7nAChR K145A mutant/5HT3A receptor in tsA201 cells; assay type: cell-based, Homo sapiens; how it was run: as §1
[25] = Displacement of [3H]methyllycaconitine from chimeric alpha-7nAChR S148A mutant /5HT3A receptor in tsA201 cells; assay type: cell-based, Homo sapiens; how it was run: as §1
tsA201 [26] = assay: Displacement of [3H]methyllycaconitine from chimeric alpha-7nAChR W149A mutant/5HT3A receptor in tsA201 cells; assay type: cell-based; conditions: Homo sapiens; how it was run: as §1
tsA201 [27] = assay: Displacement of [3H]methyllycaconitine from chimeric alpha-7nAChR W149Y mutant/5HT3A receptor W149Y mutant in tsA201 cells; assay type: cell-based; conditions: Homo sapiens; how it was run: as §1
[28] = Displacement of [3H]methyllycaconitine from chimeric alpha-7nAChR S150A mutant/5HT3A receptor in tsA201 cells; assay type: cell-based, Homo sapiens; how it was run: as §1
[29] = Displacement of [3H]methyllycaconitine from chimeric alpha-7nAChR Y168A mutant/5HT3A receptor in tsA201 cells; assay type: cell-based, Homo sapiens; how it was run: as §1
tsA201 [30] = assay: Displacement of [3H]methyllycaconitine from chimeric alpha-7nAChR Y188A mutant/5-HT3A receptor in tsA201 cells; assay type: cell-based; conditions: Homo sapiens; how it was run: as §1
[31] = Displacement of [3H]methyllycaconitine from chimeric alpha7nAChR Y195A mutant/5HT3A receptor in tsA201 cells; assay type: cell-based, Homo sapiens; how it was run: as §1
[32] = Displacement of [3H]methyllycaconitine from chimeric alpha-7nAChR Y195F mutant/5HT3A receptor in tsA201 cells; assay type: cell-based, Homo sapiens; how it was run: as §1
[33] = biological target: T2, Neuronal acetylcholine receptor subunit alpha-7
Target sequence in this assay (P36544 whole entry): as the sequence (P36544 whole entry) above

Question: What does the source list for `C[N+]12CC[C@@H]3[C@@H]4/C(=C\N5c6ccccc6[C@@]67CC[N+]8(C)CC9=CCO[C@H]([C@@H]([C@H]56)[C@H]9C[C@@H]78)N4c4ccccc4)[C@@H](C[C@@H]31)/C(=C\CO)C2.[I-].[I-]` (stereo partly drawn)?
Answer: Ki [1]: 2200 nM; pKi [1]: 5.66; Activity (tsA201 [2]): inactive; Ki [3]: 740 nM; pKi [3]: 6.13; IC50 ([4]; read-out: IC50): 6.6 µM; IC50 ([4]; read-out: pIC50 (converted)): 6.61 µM; IC50 ([5]; read-out: IC50): 8.9 µM; IC50 ([5]; read-out: pIC50 (converted)): 8.91 µM; IC50 ([6]; read-out: IC50): 4.7 µM; IC50 ([6]; read-out: pIC50 (converted)): 4.68 µM; IC50 ([7]; read-out: IC50): 7.1 µM; IC50 ([7]; read-out: pIC50 (converted)): 7.08 µM; pKi ([8]; hek293): < 4; Ki ([8]; read-out: Ki): > 100 µM; Ki [9]: 30 µM; Ki [10]: > 100 µM; pKi ([10]; hek293): < 4; Ki ([11]; read-out: Ki): 980 nM; Ki ([11]; read-out: pKi (converted)): 1000 nM; Ki ([12]; read-out: Ki): 620 nM; Ki ([12]; read-out: pKi (converted)): 631 nM; Ki [13]: 5.9 µM; IC50 ([14]; read-out: IC50): 2100 nM; IC50 ([14]; read-out: pIC50 (converted)): 2090 nM; IC50 [15]: 30 µM; IC50 [16]: 4.2 µM; IC50 (cells; read-out: IC50): > 100 µM; IC50 (cells; read-out: pIC50 (converted)): > 100 µM; IC50 [17]: > 100 µM; pIC50 ([17]; hek293): < 4; Ki [18]: 970 nM; pKi [18]: 6.01; Ki [19]: 3.1 µM; pKi [19]: 5.51; Ki [20]: 690 nM; pKi [20]: 6.16; Ki [21]: 1400 nM; pKi [21]: 5.86; Activity (tsA201 [22]): inactive; Ki [23]: 1300 nM; pKi [23]: 5.87; Ki [24]: 890 nM; pKi [24]: 6.05; Ki [25]: 1000 nM; pKi [25]: 5.98; Activity (tsA201 [26]): inactive; Activity (tsA201 [27]): inactive; Ki [28]: 720 nM; pKi [28]: 6.14; Ki [29]: 1300 nM; pKi [29]: 5.89; Activity (tsA201 [30]): inactive; Ki [31]: 6.2 µM; pKi [31]: 5.21; Ki [32]: 1300 nM; pKi [32]: 5.9; IC50 [33]: 1400 nM and 1380 nM
